For seven compounds, IC50, MIC and Activity results are on record in ChEMBL document CHEMBL4138204, “Polyoxygenated Steroids from the Sponge Clathria gombawuiensis” (J Nat Prod, 2017).

Calls of active or inactive are those of the source.

A word on the IC50: it is the concentration at which inhibition is half-maximal. Usually MIC stands for the smallest concentration in the dilution series that meets the test's criterion for growth inhibition. Read a high MIC as weaker potency.

Assay [1] is described as follows: Inhibition of isocitrate lyase (unknown origin).
Another assay relates to K562. The assay can be described thus: Cytotoxicity against human K562 cells after 72 hrs by MTT assay. In kind it is functional, cell-based. Conditions: K562, 72 h. (Formazan colour is commonly taken as a measure of viable cells.)
In a further assay the test system is A549. In words: Cytotoxicity against human A549 cells after 72 hrs by MTT assay. In kind it is functional, cell-based. The note with it: A549, 72 h.
The subject of the next assay is Staphylococcus aureus. The assay can be described thus: Antibacterial activity against Staphylococcus aureus ATCC 6538P measured after 24 hrs. In kind it is functional.
The next assay has as its system Bacillus spizizenii. In words: Antibacterial activity against Bacillus subtilis ATCC 6633 measured after 24 hrs. The assay is classed as functional. The note with it: ATCC 6633, 24 h.
The next assay has as its system Kocuria rhizophila. The assay can be described thus: Antibacterial activity against Kocuria rhizophila NBRC 12708 measured after 24 hrs. The assay is classed as functional. The note with it: NBRC 12708, 24 h.
The test system of a further assay is Salmonella typhimurium. The assay can be described thus: Antibacterial activity against Salmonella enterica ATCC 14028 measured after 24 hrs. The assay is classed as functional, Salmonella enterica subsp. enterica serovar Typhimurium. The note with it: ATCC 14028, 24 h.
The next assay deals with Proteus hauseri. In words: Antibacterial activity against Proteus hauseri NBRC 3851 measured after 24 hrs. The assay is classed as functional. The note with it: NBRC 3851, 24 h.
For a further assay, the system named is Escherichia coli. The assay can be described thus: Antibacterial activity against Escherichia coli ATCC 35270 measured after 24 hrs. The assay is classed as functional. Conditions: ATCC 35270, 24 h.
For the next assay, the system named is Candida albicans. The assay can be described thus: Antifungal activity against Candida albicans ATCC 10231 measured after 48 to 72 hrs. The assay is classed as functional.
A further assay has as its system Trichophyton rubrum. The assay can be described thus: Antifungal activity against Trichophyton rubrum IFO 9185 measured after 48 to 72 hrs. The assay is classed as functional.
Assay [2] has as its system Trichophyton mentagrophytes. In words: Antifungal activity against Trichophyton mentagrophytes IFO 40996 measured after 48 to 72 hrs. In kind it is functional.
Another assay deals with Aspergillus fumigatus. In words: Antifungal activity against Aspergillus fumigatus HIC 6094 measured after 48 to 72 hrs. The assay is classed as functional.
Assay [3] in a line: Inhibition of recombinant sortase A (unknown origin) using Dabcyl-QALPETGEE-Edans as substrate measured after 1 hr by fluorescence assay. Further details: species or system Bacteria.
Assay [4] deals with Sodium/potassium-transporting ATPase. The assay can be described thus: Inhibition of potassium-activated sodium/potassium ATPase in human placenta using 3-Omethylfluorescein phosphate as substrate measured for 90 secs by fluorescence assay.
The species named for assay [5] is Mus musculus. The assay can be described thus: Activation of AMPKalpha in differentiated mouse 3T3L1 cells assessed as increase in 2-NBDG uptake pretreated for 30 mins followed by 2-NBDG addition measured after 1 hr by fluorescence assay. In a few lines:
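2-NBDG uptake in differentiated 3T3-L1 adipocytes. Cells got compounds at several concentrations, or 100 nM insulin as a positive control. After 1 h incubation, fluorescence was read at ex/em 450/535 nm. Mean ± SD (n = 3), compared with vehicle by ANOVA.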

For assay [6], the species on record is Mus musculus. The assay can be described thus: Activation of AMPKalpha in differentiated mouse 3T3L1 cells assessed as increase in 2-NBDG uptake at 20 uM by fluorescence microscopic analysis. In a few lines:
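Differentiated 3T3-L1 adipocytes were treated with 20 μM compound or 100 nM insulin as a positive control, then exposed to 2-NBDG as the fluorescent glucose analogue. Uptake was imaged by fluorescence microscopy as green signal inside the cells.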

The subject of assay [7] is C2C12. The assay can be described thus: Activation of AMPKalpha phosphorylation at Thr172 in mouse C2C12 cells at 20 uM after 30 mins by Western blot analysis. In kind it is cell-based. A digest of the protocol:
(§1)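 Differentiated mouse C2C12 skeletal myoblasts were given compounds at 20 μM, or Aicar (0.2 mM, AMPK activator), for 30 min. pAMPK (Thr172) and pACC (Ser79) were quantified by Western blot. Mean ± SD of 2–4 independent experiments, compared with vehicle by ANOVA.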
Background: Immunoblotting shows a protein as a band on a membrane.

Assay [8] has as its system C2C12. In words: Activation of AMPKalpha in mouse C2C12 cells assessed as increase in phosphorylation of ACC at Ser79 at 20 uM after 30 mins by Western blot analysis. In kind it is cell-based. In a few lines:
as §1

In assay [9] the test system is C2C12. In words: Activation of AMPKalpha phosphorylation at Thr172 in mouse C2C12 cells at 5 to 20 uM after 30 mins in presence of AMPK inhibitor dorsomorphin by Western blot analysis. In kind it is cell-based. In a few lines:
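C2C12 myoblasts were exposed to compound at 5, 10 and 20 μM for 30 min, with compound C pretreatment used to test AMPK dependence. pAMPK (Thr172) was measured by Western blot. Mean ± SD (n = 3), compared with control.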

Regarding `CC(C)[C@H](C)[C@@H](O)[C@H](O)[C@@H](C)[C@H]1CC(=O)[C@H]2[C@@H]3[C@@H](O)[C@H](O)[C@H]4[C@H](O)[C@@H](O)CC[C@]4(C)[C@H]3CC[C@]12C`, the half-inhibitory concentration (IC50) in assay [1] was over 128 µM; in the assay on K562, over 10 µM; with A549, over 10 µM; in [3], over 128 µM; in [4], over 128 µM. In addition, the MIC in the assay with Staphylococcus aureus, in the assay with Bacillus spizizenii, with Kocuria rhizophila, in the assay on Salmonella typhimurium, with Proteus hauseri and against Escherichia coli was over 128 µM throughout. The MIC (in the assay with Candida albicans; against Trichophyton rubrum; in assay [2]; against Aspergillus fumigatus) was over 128 µM in each case. Besides, the Activity result in the assay filed under Mus musculus [5] is “Dose-dependent effect”. Besides, the outcome in the assay listed under Mus musculus [6], in the assay with C2C12 [7] and with C2C12 [8] was Active. In addition, the outcome in the assay on C2C12 [9] was inactive.
With `CC(C)[C@H](C)[C@@H](O)C[C@@H](C)[C@H]1CC(=O)[C@H]2[C@@H]3[C@@H](O)[C@H](O)[C@H]4[C@H](O)[C@@H](O)CC[C@]4(C)[C@H]3CC[C@]12C`, the IC50 in assay [1] was over 128 µM; with K562 it was over 10 µM; with A549, over 10 µM; in assay [3] it was over 128 µM; in assay [4] it was over 128 µM. Besides, the MIC in the assay on Staphylococcus aureus, against Bacillus spizizenii, with Kocuria rhizophila, in the assay on Salmonella typhimurium, with Proteus hauseri and against Escherichia coli was over 128 µM throughout. Also, the MIC (against Candida albicans; with Trichophyton rubrum; in assay [2]; against Aspergillus fumigatus) was over 128 µM each time. For the same compound, the Activity entry in the assay filed under Mus musculus [5] was “Dose-dependent effect”. The outcome in the assay filed under Mus musculus [6], with C2C12 [7] and with C2C12 [8] was Active.
For `CC(C)C[C@H](O)C[C@@H](C)[C@H]1CC(=O)[C@@H]2[C@@H]3[C@@H](O)[C@H](O)[C@H]4[C@H](O)[C@@H](O)CC[C@]4(C)[C@H]3CC[C@]12C`, the IC50 was over 128 µM in assay [1]; over 10 µM in the assay on K562; over 10 µM with A549; over 128 µM in assay [3]; over 128 µM in [4]. Also, the minimum inhibitory concentration (MIC) in the assay on Staphylococcus aureus, against Bacillus spizizenii, in the assay with Kocuria rhizophila, against Salmonella typhimurium, in the assay with Proteus hauseri and in the assay on Escherichia coli was over 128 µM each time. For the same compound, the MIC (in the assay with Candida albicans; with Trichophyton rubrum; in assay [2]; against Aspergillus fumigatus) was over 128 µM each time. Moreover, the result in the assay on C2C12 [7] and in the assay on C2C12 [8] was Active.
As to `CC(C)C[C@@H](O)[C@H](O)[C@@H](C)[C@H]1CC(=O)[C@@H]2[C@@H]3[C@@H](O)[C@H](O)[C@H]4[C@H](O)[C@@H](O)CC[C@]4(C)[C@H]3CC[C@]12C`, the IC50 in assay [1] is over 128 µM; in the assay with K562, over 10 µM; in the assay with A549, over 10 µM; in assay [3], over 128 µM; in assay [4] it was over 128 µM. Further, the MIC against Staphylococcus aureus, against Bacillus spizizenii, against Kocuria rhizophila, against Salmonella typhimurium, in the assay with Proteus hauseri and against Escherichia coli was over 128 µM in each case. The MIC (against Candida albicans; against Trichophyton rubrum; in [2]; with Aspergillus fumigatus) was over 128 µM throughout. In the assay filed under Mus musculus [5], the Activity result was “Dose-dependent effect”. Also, the result in the assay filed under Mus musculus [6], with C2C12 [7] and in the assay on C2C12 [8] was Active.
Regarding `CC(C)[C@@H](CC[C@@H](C)[C@H]1CC(=O)[C@@H]2[C@@H]3[C@@H](O)[C@H](O)[C@H]4C[C@@H](O)CC[C@]4(C)[C@H]3CC[C@]12C)[C@@H](C)O`, the IC50 is over 128 µM in assay [1]; over 10 µM in the assay on K562; over 10 µM in the assay on A549; over 128 µM in assay [3]; over 128 µM in assay [4]. Moreover, the MIC in the assay with Staphylococcus aureus, with Bacillus spizizenii, against Kocuria rhizophila, against Salmonella typhimurium, with Proteus hauseri and in the assay with Escherichia coli was over 128 µM each time. For the same compound, the MIC (in the assay with Candida albicans; in the assay with Trichophyton rubrum; in assay [2]; in the assay with Aspergillus fumigatus) was over 128 µM in each case. Also, the Activity entry in the assay listed under Mus musculus [5] is “Dose-dependent effect”. Further, the outcome in the assay listed under Mus musculus [6], in the assay with C2C12 [7] and in the assay with C2C12 [8] was Active.
Take `CC(C)[C@H](C)[C@@H](O)[C@H](O)[C@@H](C)[C@H]1CC(=O)[C@@H]2[C@@H]3[C@@H](OS(=O)(=O)O)[C@H](O)[C@H]4[C@H](O)[C@@H](O)CC[C@]4(C)[C@H]3CC[C@]12C`: the IC50 in assay [1] was over 128 µM; with K562, over 10 µM; in the assay on A549, over 10 µM; in [3] it was over 128 µM; in [4], over 128 µM. Further, the MIC against Staphylococcus aureus, against Bacillus spizizenii, in the assay with Kocuria rhizophila, in the assay with Salmonella typhimurium, in the assay on Proteus hauseri and in the assay with Escherichia coli was over 128 µM throughout. The MIC (in the assay on Candida albicans; in the assay on Trichophyton rubrum; in assay [2]; with Aspergillus fumigatus) was over 128 µM in each case. In addition, the result in the assay on C2C12 [7] and with C2C12 [8] was Active.
As for `CC(C)[C@H](C)[C@@H](O)[C@H](O)[C@@H](C)[C@H]1CC(=O)[C@@H]2[C@@H]3[C@@H](O)[C@H](O)[C@H]4[C@H](O)[C@@H](O)CC[C@]4(C)[C@H]3CC[C@]12C`, the IC50 in [1] is over 128 µM; in the assay with K562, over 10 µM; with A549 it was over 10 µM; in [3], over 128 µM; in assay [4], over 128 µM. Further, the MIC in the assay with Staphylococcus aureus, in the assay on Bacillus spizizenii, with Kocuria rhizophila, against Salmonella typhimurium, against Proteus hauseri and in the assay on Escherichia coli was over 128 µM each time. Moreover, the MIC (with Candida albicans; against Trichophyton rubrum; in assay [2]; against Aspergillus fumigatus) was over 128 µM each time. The Activity result in the assay filed under Mus musculus [5] was “Dose-dependent effect”. For the same compound, the result in the assay listed under Mus musculus [6], with C2C12 [7] and in the assay with C2C12 [8] was Active.
